Unmarked numbers belong to inactive results.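 How the source made its calls, unless noted: active means viability at or under a set limit in both replicates, limit being median viability minus 3 SD (cut at about 48% in these data, passing the limit was not always enough); inconclusive means at or under the limit in just one replicate; inactive means at or above the limit in both replicates.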
Test: HUVEC growth inhibition – cell-based, human, primary screen (AID 575;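 active means viability at or below 30% in both replicate assays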;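 further: 100% = median of untreated cell wells with 0.1% DMSO on each plate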)
Details: HUVEC proliferation, CellTiter-Glo luminescence, 72 h; at 10 µM; hits give low values
In short: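 System – primary HUVEC, no more than 12 passages · Medium – Low-serum (2% FBS) EBM, supplemented · Times – 72 h exposure, 37 °C, 5% CO2, 30 min RT equilibration · Measured by – luminescent ATP assay · Read-out – % viability relative to median vehicle-well signal on each plate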

SMILES	viability
COC(=O)CC1SCCNC1=O (centres undefined)	103%
O=C(NCc1ccc(F)cc1)C1CCN(C(=O)NCc2ccccc2)CC1	89.8%
Cc1ccc(-n2nnnc2SCC(=O)N2CCN(C(=O)c3ccco3)CC2)c(C)c1	86%
CCOC(=O)c1cc2c(=O)n3cccc(C)c3nc2n(CCc2ccccc2)c1=N	75.9%
CC(=O)c1ccc(NS(=O)(=O)c2ccccc2)cc1	91.5%
Cn1c(-n2c(-c3ccco3)nc3ccccc3c2=O)nc2ccccc21	89.9%
O=C(CSc1ncnc2c1cnn2Cc1ccccc1)Nc1ccc2c(c1)OCCO2	74.9%
Cc1cc(C)n(-c2nc3c(c(=O)n(Cc4ccc(Cl)c(Cl)c4)c(=O)n3C)n2C)n1	93%
O=C(O)C1CCCN1C(=O)Nc1ccc(F)cc1 (centres undefined)	106%
COc1ccc(-n2nnc3c(=O)n(C/C=C/c4ccccc4)cnc32)cc1	105%
CCc1ccc(CNCc2cccnc2)cc1	91.2%
O=C(CSc1nnc(-c2ccc(Br)o2)n1Cc1ccccc1)c1ccccc1F	86.3%
Cc1sc2c(c1C)CN(C1CC(C)(C)NC(C)(C)C1)CN2C(=O)c1ccco1	75.7%
N#Cc1c(NC(NC(=O)c2ccco2)C(=O)c2ccccc2)sc2c1CCCC2 (centres undefined)	70.7%
Cc1c(NC(=O)C(C)OC(=O)COc2cccc3c2OC(C)(C)C3)c(=O)n(-c2ccccc2)n1C (centres undefined)	124%
COc1cccc(-c2noc(C3CCCN(C(=O)Cc4ccccc4)C3)n2)c1 (centres undefined)	104%
O=C(c1ccccc1Br)N1CCN(c2ccccc2)CC1	93.6%
CCOC(=O)C1CCN(c2c(NCCN3CCN(c4ccccc4)CC3)c(=O)c2=O)CC1	92.1%
O=C(CSc1nc(-c2ccccc2)cs1)NCc1ccco1	103%
COc1ccc(NS(=O)(=O)c2c(C)[nH]c(=O)[nH]c2=O)c(OC)c1	97.9%
CC1CCN(C(=O)CN2C(=O)C(C)(C)Oc3ccc(C(=O)NC4CCCC4)cc32)CC1	83.1%
Cc1cc(=O)n2nc(-c3ccccc3)sc2n1	97.2%
CCOC(=O)C1CCN(c2c(N3CCCCCC3)c(=O)c2=O)CC1	87.9%
C=CCn1c(SCC(=O)c2ccc(OC)cc2)nnc1C(C)NC(=O)c1cccs1 (centres undefined)	90.9%

Test: growth inhibitors of H69AR lung tumor, primary screen, human, duplicate replicates (AID 580);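 further: 100% = mean luminescence of untreated wells and 0% = no signal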
Details: H69AR lung tumor cells viability, ATP luminescence, 72 h; at 10 µM; hits give low values

SMILES	viability
COC(=O)c1ccc(CSc2nc(-c3ccc(OC)cc3)nc3c2c(=O)n(C)c(=O)n3C)o1	77.4%
COC(=O)c1[nH]c2cc(OC)ccc2c1NC(=O)CN1CCOCC1	94.3%
NC(=O)CSc1nnc(-c2ccc(O)cc2)n1Cc1ccco1	98.6%
COc1ccccc1NC(=O)C1=C(C)Nc2nc(CCCO)nn2C1c1cccnc1 (centres undefined)	96.2%
CCOc1ccc(NC(=O)c2ccc3c(c2)N(Cc2ccc(F)cc2)C(=O)CS3=O)cc1 (centres undefined)	90%
CCn1c(=O)cc(OCC(=O)NC2CCCCC2)c2ccccc21	87%
COc1ccc(OC)c(C(=O)CSc2nnc(-c3ccc(OC)c(OC)c3)o2)c1	74.5%
Cc1nc(Nc2nc(=O)c3ccccc3n2C)nc2c(C)cccc12	86.1%
CC(C)(C)OC(=O)NCCc1nnc(SCC(=O)c2ccc(Cl)cc2)o1	105%
CCSc1nnc(NC(=O)C2CCCN(S(=O)(=O)c3cnc[nH]3)C2)s1 (centres undefined)	91.3%
O=C1CC(Cc2ccccc2)C(=O)N1CCCn1ccnc1 (centres undefined)	92.2%
Cc1ccc(CSC2=NCCN2C(=O)c2ccco2)cc1	84.3%
O=C1c2ccccc2C(=O)N1Cc1nc2ccccc2c(=O)n1CCN1CCOCC1	88.8%
c1cn(CC2(Cn3ccnc3)COC2)cn1	99.7%
c1cncc(-c2nnc3n2N=C(c2cccs2)CS3)c1	92.5%
CCOC(=O)N1CCN(c2c(N3CCc4ccccc4C3)c(=O)c2=O)CC1	91.7%
COC(=O)CC1SCCNC1=O (centres undefined)	95.6%
O=C(NCc1ccc(F)cc1)C1CCN(C(=O)NCc2ccccc2)CC1	101%
Cc1ccc(-n2nnnc2SCC(=O)N2CCN(C(=O)c3ccco3)CC2)c(C)c1	95.5%
CCOC(=O)c1cc2c(=O)n3cccc(C)c3nc2n(CCc2ccccc2)c1=N	77.9%

SMILES	viability
CC(=O)c1ccc(NS(=O)(=O)c2ccccc2)cc1	98.6%
Cn1c(-n2c(-c3ccco3)nc3ccccc3c2=O)nc2ccccc21	90.3%
O=C(CSc1ncnc2c1cnn2Cc1ccccc1)Nc1ccc2c(c1)OCCO2	56.1%
Cc1cc(C)n(-c2nc3c(c(=O)n(Cc4ccc(Cl)c(Cl)c4)c(=O)n3C)n2C)n1	95.6%
O=C(O)C1CCCN1C(=O)Nc1ccc(F)cc1 (centres undefined)	93.6%
COc1ccc(-n2nnc3c(=O)n(C/C=C/c4ccccc4)cnc32)cc1	86.1%
CCc1ccc(CNCc2cccnc2)cc1	92.4%
O=C(CSc1nnc(-c2ccc(Br)o2)n1Cc1ccccc1)c1ccccc1F	64.7%
Cc1sc2c(c1C)CN(C1CC(C)(C)NC(C)(C)C1)CN2C(=O)c1ccco1	83.7%
N#Cc1c(NC(NC(=O)c2ccco2)C(=O)c2ccccc2)sc2c1CCCC2 (centres undefined)	86.4%
Cc1c(NC(=O)C(C)OC(=O)COc2cccc3c2OC(C)(C)C3)c(=O)n(-c2ccccc2)n1C (centres undefined)	92%
COc1cccc(-c2noc(C3CCCN(C(=O)Cc4ccccc4)C3)n2)c1 (centres undefined)	85%
O=C(c1ccccc1Br)N1CCN(c2ccccc2)CC1	102%
CCOC(=O)C1CCN(c2c(NCCN3CCN(c4ccccc4)CC3)c(=O)c2=O)CC1	99.1%
O=C(CSc1nc(-c2ccccc2)cs1)NCc1ccco1	94.8%
COc1ccc(NS(=O)(=O)c2c(C)[nH]c(=O)[nH]c2=O)c(OC)c1	90.8%
CC1CCN(C(=O)CN2C(=O)C(C)(C)Oc3ccc(C(=O)NC4CCCC4)cc32)CC1	93.4%
Cc1cc(=O)n2nc(-c3ccccc3)sc2n1	92.3%
CCOC(=O)C1CCN(c2c(N3CCCCCC3)c(=O)c2=O)CC1	98%
C=CCn1c(SCC(=O)c2ccc(OC)cc2)nnc1C(C)NC(=O)c1cccs1 (centres undefined)	87%

Reference: PubChem BioAssay
